# Shown are actives, neighbours in structure and some others; about 3.7% of the full set was active somewhere.
# HCV NS3 hel inh: blocks Hepatitis C virus NS3 helicase unwinding; NS3 helicase DNA unwinding, Cy5 molecular beacon fluorescence; inhibition, % at 10.9 µM; actives 0.56% (n = 290,000); AID 1800;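 active = inhibition above the mean of all tested compounds plus 3 SD, set per campaign, cut at about 35% in these data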;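 also: 0% = DMSO wells and 100% = thioflavine S control wells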
#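 Material: hepatitis C virus NS3 helicase domain fragment enzyme; measured by: Cy5 fluorescence, 0 and 60 min reads; control set: DMSO and thioflavine S; incubation: 60 min unwinding reaction at 25 °C after ATP addition; read-out basis: % inhibition from 60/0 min fluorescence ratio, DMSO 0%, thioflavine S 100%; repeats: singlicate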
# TAAR1 antag: human TAAR1 antagonism; CHO RD-HGA16 TAAR1, Fluo-8 calcium fluorescence, antagonist; inhibition, % at 3 µM; actives 1.5% (n = 360,000);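 active = inhibition above a per-plate cutoff, the mean inhibition of test compounds on that plate plus 3 SD, cut at about 49% in these data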;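 also: 0% = DMSO plus EC80 beta-PEA response and 100% = DMSO alone without agonist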
# Target sequence (Q96RJ0 whole entry, looked up): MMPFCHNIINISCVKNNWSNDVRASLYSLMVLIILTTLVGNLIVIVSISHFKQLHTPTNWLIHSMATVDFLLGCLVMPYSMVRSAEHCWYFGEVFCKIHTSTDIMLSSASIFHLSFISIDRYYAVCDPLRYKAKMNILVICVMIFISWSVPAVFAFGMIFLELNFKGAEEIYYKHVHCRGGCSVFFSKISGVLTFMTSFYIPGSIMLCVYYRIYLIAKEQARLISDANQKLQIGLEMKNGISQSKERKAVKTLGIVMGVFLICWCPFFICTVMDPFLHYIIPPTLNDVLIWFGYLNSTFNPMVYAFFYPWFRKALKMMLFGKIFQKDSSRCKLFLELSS
#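 Assay system: RD-HGA16 CHO cells with stable hTAAR1 and Gα16 / Reagent: EC80 β-phenethylamine stimulus / Doses: 3 µM, single point / Timing: dye loading 75 min at 37 °C, then 30 min room temperature / Measured by: Fluo-8 intracellular calcium dye fluorescence, real-time kinetic reads / Controls: vehicle wells and EC80 agonist wells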
# rCAG binder: r(CAG) repeat RNA binding | actives 1.3% (n = 370,000) | inhibition, % at 3 µM | AID 651821 | TO-PRO-1 dye displacement fluorescence;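 active = inhibition above the plate cutoff, the mean of all test compounds on that plate plus 3 SD, cut at about 35% in these data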;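 also: 0% = DMSO alone and 100% = 100 µM mitoxantrone as full dye displacement; higher means more dye released from RNA so lower well fluorescence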
# core dimer inh: blocks dimerization of HCV core protein; TR-FRET GST/Flag-core106 dimerization, 1536-well; inhibition, % at 5 µM; actives 0.33% (n = 300,000); AID 1899;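 active = inhibition above the mean of all tested compounds plus 3 SD, set per screening campaign, cut at about 45% in these data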
#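 assay system = GST-tagged and Flag-tagged HCV core protein residues 1-106 | controls = unlabelled core106 and no-GST-core106 wells | incubation = compound-protein-antibody incubation 4 h at 22.5 °C | probe or stimulus = Eu donor and XL665 acceptor anti-tag antibodies | read-out = % inhibition based on acceptor/donor emission ratio | signal = TR-FRET 671 and 617 nm emission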
# TAAR1 agonist: agonists of human TAAR1 | CHO RD-HGA16 TAAR1, Fluo-8 calcium fluorescence; vehicle wells 0%, saturating PEA agonist 100% | activation, % at 3 µM | actives 0.99% (n = 360,000) | AID 624467;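 active = activation above the mean activation of all test compounds in the run plus 3 SD, cut at about 38% in these data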
#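 Assay system: CHO-derived RD-HGA16 cells with stable Gα16 and human TAAR1; timing: 17-24 h seeding, 75 min 37 °C dye, 30 min RT; read-out: % activation from peak over basal fluorescence ratio, DMSO-to-PEA scaled; measured by: kinetic Fluo-8 calcium fluorescence; benchmarks: low control DMSO, high control PEA (EC100); doses: 3 µM single concentration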
# Starred values were filed as active, the others as inactive; x = no result shown.
SMILES,HCV NS3 hel inh,TAAR1 antag,rCAG binder,core dimer inh,TAAR1 agonist
Cc1ccc(C)c(-n2sc3ccc(F)cc3c2=O)c1,x,51*,-1,x,45*
COc1ccc(S[C@]2(C(=O)N3CCN(c4ncccn4)CC3)CC(=O)N(c3ccc(OC)cc3)[C@@H]2c2ccc(OC)cc2)cc1,x,x,15,x,x
COc1ccccc1N1CCN(C(=O)C2CCN(S(=O)(=O)c3ccc4c(c3)CC(C)N4C(=O)C3CC3)CC2)CC1 (stereo not drawn),-18,57*,3,10,13
Cc1cccc(NC(=O)N2CCC(N(C)CCC(C)C)CC2)c1,x,x,0,x,x
CCOC(=O)c1c(N)sc2c1CCSC2,11,-1,11,55*,0
CCCCN(C(=O)c1cccc(-n2cccc2)c1)c1c(N)n(Cc2ccccc2)c(=O)[nH]c1=O,x,-15,15,48*,0
CC(C)=CCc1c(O)ccc(C(=O)Cc2ccccc2)c1O,-5,26,6,7,40*
Cc1ccccc1OCCC(=O)OCC(=O)Nc1ccc(C)c(S(=O)(=O)N2CCCCC2)c1,x,32,5,x,5
CCOc1ccc(-n2c(C)cc(/C=N/NC(=O)C(N)=O)c2C)cc1,4,-26,-2,6,-1
Cc1ccc(NC(=O)Cc2ccc(OC(F)F)cc2)c(S(=O)(=O)N2CCOCC2)c1,x,x,3,x,x
COc1ccccc1CN1CCNC(=O)C1CC(=O)NC1Cc2ccccc2C1 (stereo not drawn),-3,-14,2,5,41*
OC(c1ccccc1)(c1ccccc1)C1CCN(CCCOc2cccc(OC(F)(F)F)c2)CC1,x,37,1,x,20
CCN1CCN(C(=O)/C=C/c2ccc(C(C)C)cc2)CC1,x,-37,-2,-4,1
COc1ccc(-n2nc(C(=O)NCC(=O)N(C)Cc3ccccc3)c3ccccc3c2=O)cc1OC,-3,49*,0,6,9
CCNc1nc(NCC)nc(N/N=C/c2ccc([N+](=O)[O-])o2)n1,-2,23,6,-6,4
COC(=O)c1cccc(Cn2ccc3ccc(-c4ccc5ccn(C(=O)C6CCC6)c5c4)cc32)c1,x,x,13,x,x
O=C(Cn1cnc2sc(-c3ccccc3)cc2c1=O)NCCc1ccccc1,-12,8,3,26,39*
CC(C)(C)C(=O)NCCCc1nc2ccccc2n1CCCOc1ccc(Cl)cc1,-9,66*,2,-2,19
COC(=O)[C@]12C[C@H](CC(=O)NCC34CC5CC(CC(C5)C3)C4)C(=O)N(Cc3ccc4c(c3)OCO4)C1=C[C@H](C(C)C)O[C@@H]2C1CC1,x,x,6,x,x
Cc1cc(C)nc(Nc2nc(C(N)Cc3ccc(C(F)(F)F)cc3)cs2)n1 (stereo not drawn),x,35,13,x,47*
COc1ccc(CCn2c(C)cc(C(=O)COC(=O)c3ccc(O)cc3O)c2C)cc1,x,65*,16,x,10
COc1ccc(N2CCN(C(=O)c3ccc(CS(=O)(=O)c4ccc(Br)cc4)o3)CC2)cc1,3,2,1,4,3
COc1cccc(C(=O)n2ccc3ccc(-c4ccc5ccn(Cc6ccc(C#N)cc6)c5c4)cc32)c1,x,x,24,x,x
Cn1cccc1C(=O)N1CCN(S(=O)(=O)c2cccc3ccccc23)CC1,x,x,5,x,x
Cc1ccc(Nc2nc(NCc3ccco3)c3ccccc3n2)cc1,-62,-3,17,-1,50*
SMILES,HCV NS3 hel inh,TAAR1 antag,rCAG binder,core dimer inh,TAAR1 agonist
CCOC(=O)c1c(Nc2ccc(Cl)cc2)sc(/C=C2\C=Nc3ccccc32)c1O,2,1,8,4,0
CN(C)c1ccc(/C=C2/C[N+](C)(C)C/C(=C/c3ccc(N(C)C)cc3)C2=O)cc1,x,15,13,x,2
COc1cc(C(=O)NC(=S)Nc2nccs2)cc(OC)c1OC,12,8,2,-3,5
O=C1OC(c2ccccc2)=N/C1=C/c1cccc(OC(=O)c2cccs2)c1,11,-3,19,23,1
O=C(NN1C(=O)/C(=C/c2ccc(O)cc2)SC1=S)c1ccccc1O,33,-1,2,-18,7
COC(=O)[C@]12C[C@H](CC(=O)NCc3ccccc3)C(=O)N(Cc3ccc(Cl)cc3Cl)C1=C[C@H](COCc1ccccc1)O[C@@H]2C,x,x,12,x,x
CCCCCNC(=O)C(c1ccccc1F)n1c(=O)c(-c2ccco2)nc2ccccc21 (stereo not drawn),x,-20,40*,x,-1
COc1cccc(NC(=O)C2CCCN2C(=O)NCc2ccccc2OC)c1 (stereo not drawn),x,x,3,x,x
O=C(COc1ccc2c(-c3ccccc3)cc(=O)oc2c1)N[C@H](Cc1c[nH]c2ccccc12)C(=O)O,17,-21,40*,-3,0
COc1ccc(Br)cc1C(=O)Nc1ccc(Cc2ccncc2)cc1,-23,36,0,4,3
COc1cc(C(=O)OCC(=O)N2c3ccccc3NC(=O)C2(C)C)ccc1OCC(C)C,x,67*,-7,6,14
CN(CC(=O)Nc1cccc(F)c1)CC(=O)Nc1cccc2ccccc12,x,59*,2,x,46*
CCCCCc1cc(=O)oc2c(C(CCN3CCCC(C)C3)c3ccc(OC)cc3)c(OC)cc(OC)c12 (stereo not drawn),x,6,7,-7,40*
COc1ccc(-c2csc(NC(=O)CCS(=O)(=O)c3ccccc3)n2)c(OC)c1,-14,55*,8,6,12
O=c1cc(CN2CCN(c3ccccc3)CC2)nc2scc(-c3ccccc3)n12,13,-6,5,46*,-1
NS(=O)(=O)c1ccc(CCNC(=O)COC(=O)CCc2ccccc2)cc1,14,-4,-1,0,9
C=CC[C@H](CC(=O)N(CCO)Cc1ccccc1)C(=O)N[C@H](COC(=O)[C@@H](CC=C)Cc1ccc(F)cc1)C(C)(C)C,x,51*,-8,x,10
CC1CCN(S(=O)(=O)c2ccc(NC(=O)Cc3cccs3)cc2)CC1,5,8,24,65*,22
Cc1ccc2nc(N(CCCN(C)C)C(=O)c3ccc(S(=O)(=O)N4CCCCCC4)cc3)sc2c1,-68,15,-4,-8,50*
CCN(CC)c1ccc(C(=O)NNC(=O)CCl)cc1,8,4,5,1,1

# Assay outcomes: PubChem, The Scripps Research Institute Molecular Screening Center
